High-throughput results deposited in PubChem by several laboratories.
Shown are actives, neighbours in structure and some others; about 3.4% of the full set was active somewhere.
MC4R barr agon: human MC4R agonism via beta-arrestin; P32245; U2OS MC4R beta-arrestin complementation, luminescence; percent of melanotan II response, DMSO zero; activation, % at 8.9 µM; hit rate 0.98% among 360,000; AID 540308;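 active = activation above a per-plate cutoff, the mean activation of sample wells on that plate plus 3 SD, cut at about 8% in these data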
MC4R antagonist: blocks human MC4R cAMP signaling. P32245. MC4R-expressing cells, MTII-stimulated cAMP, LANCE TR-FRET. inhibition, % at 6.5 µM. hit rate 0.48% among 360,000. AID 540295;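 active = inhibition above its plate's cutoff, the mean of tested wells on that plate plus 3 SD, cut at about 29% in these data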
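Test system: U2OS cells stably expressing human melanocortin 4 receptor (MC4R); also added: Melanotan II challenge; compound: 6.5 µM single dose; timing: 30-min compound preincubation, 1-h Melanotan II challenge, 1-h detection, room temperature; signal: Eu-cAMP/anti-cAMP TR-FRET, emission 671 nm; repeats: one well per compound, no replicates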
ANO1 activ: activates or potentiates the mouse TMEM16A chloride channel; Q8BHY3; HEK293 TMEM16A/YFP-H148Q/I152L, iodide quench fluorescence; stronger effect = lower value; B-score at 10 µM; hit rate 0.3% among 340,000;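 active = fluorescence-ratio B-score plate-corrected deviation score at least 3 library SD below zero, with starting fluorescence score within 5 deviations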;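 also: channel opened by trigger with iodide after compound preincubation; score built on the fluorescence ratio of max minus min over baseline; more negative score means more quench and so TMEM16A activation or potentiation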
HTR2A ag: agonists of mouse serotonin 5-HT2A receptor (HTR2A). activation, % at 7.6 µM. P35363. hit rate 0.66% among 360,000. AID 624169. CHO-K1 mHTR2A beta-arrestin complementation, luminescence; percent of 30 µM serotonin response;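 active = activation above a run cutoff, the mean activation of all tested compounds plus 3 SD, cut at about 14% in these data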
Target sequence (P35363 whole entry, looked up): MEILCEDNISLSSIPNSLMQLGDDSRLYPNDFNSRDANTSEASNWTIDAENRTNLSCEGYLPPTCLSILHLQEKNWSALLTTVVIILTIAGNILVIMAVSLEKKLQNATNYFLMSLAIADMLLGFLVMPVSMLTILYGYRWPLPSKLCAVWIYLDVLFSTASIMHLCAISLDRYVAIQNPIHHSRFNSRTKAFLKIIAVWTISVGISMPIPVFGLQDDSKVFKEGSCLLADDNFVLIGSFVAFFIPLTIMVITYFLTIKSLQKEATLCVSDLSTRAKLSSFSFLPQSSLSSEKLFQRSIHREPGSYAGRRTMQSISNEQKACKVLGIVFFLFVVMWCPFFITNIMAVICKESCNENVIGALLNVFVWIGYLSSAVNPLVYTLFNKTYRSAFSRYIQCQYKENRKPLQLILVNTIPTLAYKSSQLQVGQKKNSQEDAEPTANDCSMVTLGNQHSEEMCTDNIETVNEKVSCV
MIN6 prolif: inducers of beta-cell replication in MIN6 cells. AID 2380. MIN6 cells proliferation, ATPlite luminescence, 48 h; cells starved in 0.2% serum; 100% = growth in 10% serum. hit rate 0.29% among 330,000. proliferation, % at 10 µM;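 active = compounds whose signal lies at least 3.5 SD above the mean of all wells on their plate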
ANO1 block: mouse TMEM16A channel inhibition, primary screen | Q8BHY3 | HEK293 TMEM16A/YFP iodide influx fluorescence, ionomycin | normalized B-score (activity score, 25-100; higher = stronger inhibition) at 10 µM | hit rate 1.2% among 310,000 | AID 588511;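 active = ratio plate-corrected score three or more library SD toward inhibition, starting fluorescence score within five deviations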;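 also: score derived from kinetic fluorescence span divided by baseline fluorescence per well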
MC4R barr ag: human MC4R beta-arrestin agonism confirmation | shares compounds with MC4R barr agon | U2OS MC4R beta-arrestin recruitment, luminescence; scaled DMSO 0%, Melanotan II 100% | activation, % at 8.9 µM | hit rate 31% among 2,400 | AID 602192;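 active = mean activation across replicates above the hit cutoff set in the earlier primary screen, cut at about 8% in these data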
MOR-DOR barr ag: activates mu-delta opioid heterodimer, MC4R agonist counter-screen; shares compounds with MC4R barr agon; U2OS PathHunter beta-arrestin, beta-gal luminescence; percent of deltorphin B response, DMSO zero; activation, % at 9.2 µM; hit rate 5.8% among 2,400;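 active = mean activation across replicates exceeds the hit threshold derived in the earlier primary screen, cut at about 18% in these data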
Hits are given with their value; n = inactive; x = not tested or not shown.

SMILES	MC4R barr agon	MC4R antagonist	ANO1 activ	HTR2A ag	MIN6 prolif	ANO1 block	MC4R barr ag	MOR-DOR barr ag
COc1ccccc1N1CCN(C(=O)c2cc(S(=O)(=O)N3CCOCC3)ccc2C)CC1	n	n	n	n	n	x	x	x
O=C1CN(C(=O)CSc2nnc(Nc3ccccc3)s2)c2ccccc2N1	n	n	n	n	n	n	x	x
CC(=O)Nc1ccc(C(=O)CSc2cc(C)c3cccc(C)c3n2)cc1	28	n	n	n	n	n	n	n
Cc1ccc(C(OCC(O)CNCc2ccc(F)cc2)c2ccccc2)cc1 (centres undefined)	14	n	n	n	n	n	24	n
N#C/C(=C\c1ccc(-c2nc3ccccc3s2)o1)C(N)=O	21	n	n	n	n	n	n	n
COc1ccc(F)cc1-c1cc(NC(C)=O)c2ncc(-c3cc(OC)c(OC)c(OC)c3)n2c1	10.7	n	x	n	x	x	9.7	n
Cc1cc(NC(=O)CCCOc2ccc(Cl)cc2Cl)no1	17	n	n	n	n	n	n	n
COc1ccc(C(=O)Cn2c(C(=O)/C=C/c3ccccc3)nc3ccccc32)cc1	23	n	n	n	n	n	9.4	n
C[C@@H]1CN([C@@H](C)CO)C(=O)c2cc(Br)cnc2O[C@@H]1CN(C)S(=O)(=O)c1ccc(F)cc1	n	n	x	n	x	x	x	x
CCN(C(=O)COC(=O)C(c1ccccc1)c1ccccc1)c1c(N)n(Cc2ccccc2)c(=O)[nH]c1=O	n	n	n	n	x	x	x	x
COc1cc(NC(=O)COc2ccccc2)ccc1NC(=O)c1ccco1	n	n	n	n	n	n	x	x
O=C(CNCC1CCCCC1)Nc1ccc(OC(F)(F)F)cc1	15	n	n	n	n	n	n	n
COc1ccc(/C=N/c2sc3c(c2C#N)CCN(Cc2ccccc2)C3)c(O)c1	x	x	x	x	n	n	x	x
COc1ccc(/C=N/NC(=S)Nc2cc(C(F)(F)F)ccc2Cl)cc1	24	n	n	n	n	n	n	n
Cc1cc(C)c(NC(=O)COC(=O)c2nc3nccc(C)n3n2)c(Cl)c1	n	n	n	n	n	x	x	x
Cc1cccnc1C(NC(=O)C1CCN(CCOc2ccc(Cl)cc2Cl)CC1)c1ccc(Cl)cc1 (centres undefined)	34	n	x	n	x	x	17	n
O=C(COc1ccccc1)OCC(=O)c1ccc(S(=O)(=O)N2CCCCC2)cc1	n	n	n	n	n	x	x	x
O=C(Nc1ccccc1OC(=O)c1ccc(Cl)cc1)c1ccc(Cl)cc1	36	n	n	n	n	n	n	n
CC(C)(C)c1ccc(S(=O)(=O)NCC(=O)N2CCN(Cc3ccccc3)CC2)cc1	n	n	n	n	n	n	x	x
COc1ccc(C(CCNCc2ccc(OC(C)C)cc2)c2ccccc2OC)cc1 (centres undefined)	13	n	n	n	n	25	15	25
O=C(c1ccccc1)c1ccc(OCC(O)CNCc2ccc(F)cc2)cc1 (centres undefined)	n	n	n	n	x	n	x	x
O=C(Nc1ccc(F)cc1)C(CCc1ccccc1)N1CCN(C(=O)c2ccco2)CC1 (centres undefined)	x	x	x	n	x	x	x	x
O=C(COC(=O)c1ccc2c(c1)C(=O)N(CCc1ccccc1)C2=O)Nc1ccc(OC(F)F)cc1	13	n	n	n	n	n	10	n
COc1ccc(OC)c(NC(=O)CSc2ncccc2C(=O)O)c1	n	n	n	n	n	n	x	x
O=C(COc1ccccc1Cl)NCC(c1cccs1)N1CCOCC1 (centres undefined)	n	n	n	n	n	n	x	x
O=C(CCCCn1c(=O)c2ccccc2n(Cc2ccc(Cl)cc2)c1=O)NCc1ccco1	12	n	n	n	n	n	n	n
CC(/C=C1\SC(=S)N(NC(=O)c2cccc(O)c2)C1=O)=C\c1ccccc1	9.8	n	n	n	n	n	n	n
